# Measurements as given in ChEMBL document CHEMBL1147105, “In vitro and in vivo activities of PD 0305970 and PD 0326448, new bacterial gyrase/topoisomerase inhibitors with potent antibacterial activities versus multidrug-resistant gram-positive and fastidious organism groups” (2007).
# Assays:
# [1] = tested on: Enterococcus faecalis; test: Antibacterial activity against VanB-resistant Enterococcus faecalis; format: functional
# How it was run: (§1)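 Broth microdilution MIC per CLSI guidelines, incubated at 35°C. Cation-adjusted Mueller-Hinton broth for nonfastidious organisms and staphylococci. Streptococci tested in the same broth with 3% lysed horse blood. Anaerobes tested in supplemented Brucella broth inside an anaerobe chamber (5% CO2, 5% H2, 90% N2), read after 48 h. Strains were mainly recent clinical isolates with confirmed identity.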
# [2] = tested on: Enterococcus faecium; test: Antibacterial activity against Enterococcus faecium; format: functional; how it was run: as §1
# [3] = tested on: Enterococcus faecium; test: Antibacterial activity against VanB-resistant Enterococcus faecium; format: functional; how it was run: as §1
# [4] = tested on: Enterococcus casseliflavus; test: Antibacterial activity against Enterococcus casseliflavus; format: functional
# [5] = tested on: Enterococcus gallinarum; test: Antibacterial activity against Enterococcus gallinarum; format: functional
# [6] = tested on: Corynebacterium jeikeium; test: Antibacterial activity against Corynebacterium jeikeium; format: functional
# How it was run: (§2)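 Broth microdilution MIC following CLSI guidelines, in cation-adjusted Mueller-Hinton broth containing 3% lysed horse blood, incubated at 35°C. Clinical isolates with identity confirmed. Reported as MIC range, MIC50 and MIC90.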
# [7] = tested on: Corynebacterium sp.; test: Antibacterial activity against Corynebacterium sp.; format: functional; how it was run: as §2
# [8] = tested on: Haemophilus influenzae; test: Antibacterial activity against beta-lactamase negative Haemophilus influenzae; format: functional
# How it was run: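 Broth microdilution MIC following CLSI guidelines, in Haemophilus test medium at 35°C.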
# [9] = tested on: Legionella pneumophila; test: Antibacterial activity against Legionella pneumophila; format: functional
# How it was run: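 Broth microdilution MIC per CLSI guidelines, run in buffered yeast extract α-ketoglutarate broth at 35°C and read after 48 h.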
# [10] = tested on: Moraxella catarrhalis; test: Antibacterial activity against beta-lactamase positive Moraxella catarrhalis; format: functional
# [11] = tested on: Citrobacter koseri; test: Antibacterial activity against Citrobacter diversus; format: functional
# How it was run: (§3)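 Broth microdilution MIC following CLSI guidelines, in cation-adjusted Mueller-Hinton broth, incubated at 35°C. Recent clinical isolates and reference strains, with identity confirmed by automated and standard microbiological methods. Results reported as MIC range, MIC50 and MIC90.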
# [12] = tested on: Citrobacter freundii; test: Antibacterial activity against Citrobacter freundii; format: functional; how it was run: as §3
# [13] = tested on: Escherichia coli; test: Antibacterial activity against Escherichia coli; format: functional; how it was run: as §3
# [14] = tested on: Klebsiella pneumoniae; test: Antibacterial activity against Klebsiella pneumoniae; format: functional; how it was run: as §3
# [15] = tested on: Salmonella typhimurium; test: Antibacterial activity against Salmonella enterica serovar Typhimurium; format: functional, Salmonella enterica subsp. enterica serovar Typhimurium; how it was run: as §3
# [16] = tested on: Shigella sonnei; test: Antibacterial activity against Shigella sonnei; format: functional; how it was run: as §3
# [17] = tested on: Serratia marcescens; test: Antibacterial activity against Serratia marcescens; format: functional; how it was run: as §3
# [18] = tested on: Acinetobacter sp.; test: Antibacterial activity against Acinetobacter sp.; format: functional; how it was run: as §3
# [19] = tested on: Burkholderia cepacia; test: Antibacterial activity against Burkholderia cepacia; format: functional; how it was run: as §3
# [20] = tested on: Pseudomonas aeruginosa; test: Antibacterial activity against Pseudomonas aeruginosa; format: functional; how it was run: as §3
# [21] = tested on: Stenotrophomonas maltophilia; test: Antibacterial activity against Stenotrophomonas maltophilia; format: functional; how it was run: as §3
# [22] = tested on: Actinomyces sp.; test: Antibacterial activity against Actinomyces sp.; format: functional
# [23] = tested on: Fusobacterium sp.; test: Antibacterial activity against Fusobacterium sp.; format: functional
# How it was run: (§4)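 Anaerobic broth microdilution MIC following CLSI guidelines, in supplemented Brucella broth. Run in an anaerobe chamber under 5% CO2, 5% H2 and 90% N2 at 35°C, and read after 48 h. Reported as MIC range, MIC50 and MIC90.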
# [24] = tested on: Peptostreptococcus anaerobius; test: Antibacterial activity against Peptostreptococcus anaerobius; format: functional; how it was run: as §4
# [25] = tested on: Finegoldia magna; test: Antibacterial activity against Peptostreptococcus magnus; format: functional; how it was run: as §4
# [26] = tested on: Streptococcus pyogenes; test: Antibacterial activity against Streptococcus pyogenes; format: functional
# How it was run: (§5)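 Broth microdilution MIC following CLSI guidelines, in cation-adjusted Mueller-Hinton broth with 3% lysed horse blood. Plates incubated at 35°C. Clinical isolates and reference strains, with identity confirmed by standard microbiological methods.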
# [27] = tested on: Clostridium perfringens; test: Antibacterial activity against Clostridium perfringens; format: functional; how it was run: as §1
# [28] = tested on: Fusobacterium nucleatum; test: Antibacterial activity against Fusobacterium nucleatum; format: functional; how it was run: as §4
# [29] = tested on: Clostridioides difficile; test: Antibacterial activity against Clostridium difficile; format: functional; how it was run: as §4
# [30] = tested on: Bacteroides thetaiotaomicron; test: Antibacterial activity against Bacteroides thetaiotaomicron; format: functional; how it was run: as §4
# [31] = tested on: Bacteroides fragilis; test: Antibacterial activity against Bacteroides fragilis; format: functional; how it was run: as §4
# [32] = tested on: Staphylococcus aureus; test: Antibacterial activity against oxacillin-resistant Staphylococcus aureus; format: functional; how it was run: as §1
# [33] = tested on: Staphylococcus aureus; test: Antibacterial activity against vancomycin-intermediate Staphylococcus aureus; format: functional; how it was run: as §1
# [34] = tested on: Staphylococcus epidermidis; test: Antibacterial activity against oxacillin-resistant Staphylococcus epidermidis; format: functional; how it was run: as §1
# [35] = tested on: Staphylococcus haemolyticus; test: Antibacterial activity against Staphylococcus haemolyticus; format: functional; how it was run: as §2
# [36] = tested on: Staphylococcus warneri; test: Antibacterial activity against Staphylococcus warneri; format: functional; how it was run: as §3
# [37] = tested on: Alloiococcus otitis; test: Antibacterial activity against Alloiococcus otitidis; format: functional
# How it was run: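 MIC by broth microdilution following CLSI guidelines, in cation-adjusted Mueller-Hinton broth with 3% lysed horse blood. Incubated at 35°C and read after 48 h. Reported as MIC range, MIC50 and MIC90.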
# [38] = tested on: Streptococcus equinus; test: Antibacterial activity against Streptococcus bovis; format: functional; how it was run: as §5
# [39] = tested on: Streptococcus sanguinis; test: Antibacterial activity against Streptococcus sanguis; format: functional; how it was run: as §5
# [40] = tested on: Streptococcus pneumoniae; test: Antibacterial activity against penicillin-susceptible Streptococcus pneumoniae; format: functional; how it was run: as §1
# [41] = tested on: Streptococcus pneumoniae; test: Antibacterial activity against levofloxacin-resistant Streptococcus pneumoniae; format: functional; how it was run: as §1
# [42] = tested on: Enterococcus faecalis; test: Antibacterial activity against Enterococcus faecalis; format: functional; how it was run: as §1
# [43] = tested on: Enterococcus faecalis; test: Antibacterial activity against VanA-resistant Enterococcus faecalis; format: functional; how it was run: as §1
# [44] = tested on: Prevotella bivia; test: Antibacterial activity against Prevotella bivia; format: functional; how it was run: as §4
# [45] = tested on: Prevotella melaninogenica; test: Antibacterial activity against Prevotella melaninogenica; format: functional; how it was run: as §4
# [46] = tested on: Prevotella sp.; test: Antibacterial activity against Prevotella sp.; format: functional; how it was run: as §4
# [47] = tested on: Streptococcus mitis; test: Antibacterial activity against Streptococcus mitis; format: functional; how it was run: as §5
# [48] = tested on: Streptococcus viridans; test: Antibacterial activity against Streptococcus viridans; format: functional; how it was run: as §5
# [49] = tested on: Salmonella enteritidis; test: Antibacterial activity against Salmonella enterica serovar Enteritidis; format: functional, Salmonella enterica subsp. enterica serovar Enteritidis; how it was run: as §3
structure (smiles),measurement,setting,value
C[C@H]1COc2c(N3CCN(C)CC3)c(F)cc3c(=O)c(C(=O)O)cn1c23.C[C@H]1COc2c(N3CCN(C)CC3)c(F)cc3c(=O)c(C(=O)O)cn1c23.O [LEVOFLOXACIN],MIC50,[1],16 µg/mL
same,MIC90,[1],32 µg/mL
same,MIC50,[2],32 µg/mL
same,MIC90,[2],64 µg/mL
same,MIC,[3],4 µg/mL
same,MIC50,[4],2 µg/mL
same,MIC90,[4],2 µg/mL
same,MIC50,[5],1 µg/mL
same,MIC90,[5],2 µg/mL
same,MIC50,[6],0.25 µg/mL
same,MIC90,[6],0.5 µg/mL
same,MIC50,[7],0.5 µg/mL
same,MIC90,[7],32 µg/mL
same,MIC50,[8],0.015 µg/mL
same,MIC90,[8],0.03 µg/mL
same,MIC50,[9],0.008 µg/mL
same,MIC90,[9],0.015 µg/mL
same,MIC50,[10],0.03 µg/mL
same,MIC90,[10],0.06 µg/mL
same,MIC50,[11],0.03 µg/mL
same,MIC90,[11],0.06 µg/mL
same,MIC50,[12],0.125 µg/mL
same,MIC90,[12],16 µg/mL
same,MIC50,[13],0.03 µg/mL
same,MIC90,[13],1 µg/mL
same,MIC50,[14],0.06 µg/mL
same,MIC90,[14],0.5 µg/mL
same,MIC50,[15],0.03 µg/mL
same,MIC90,[15],0.06 µg/mL
same,MIC50,[16],0.03 µg/mL
same,MIC90,[16],0.06 µg/mL
same,MIC50,[17],0.125 µg/mL
same,MIC90,[17],4 µg/mL
same,MIC50,[18],0.125 µg/mL
same,MIC90,[18],16 µg/mL
same,MIC50,[19],4 µg/mL
same,MIC90,[19],16 µg/mL
same,MIC50,[20],1 µg/mL
same,MIC90,[20],64 µg/mL
same,MIC50,[21],1 µg/mL
same,MIC90,[21],4 µg/mL
same,MIC,[22],0.25 µg/mL
same,MIC,[23],0.03 µg/mL
same,MIC,[24],0.125 µg/mL
same,MIC,[25],0.125 µg/mL
same,MIC50,[26],0.5 µg/mL
same,MIC90,[26],2 µg/mL
same,MIC90,[27],0.5 µg/mL
same,MIC,[28],0.03 µg/mL
same,MIC50,[29],0.5 µg/mL
same,MIC90,[29],0.5 µg/mL
same,MIC50,[30],8 µg/mL
same,MIC90,[30],32 µg/mL
same,MIC50,[31],4 µg/mL
same,MIC90,[31],32 µg/mL
same,MIC50,[32],8 µg/mL
same,MIC90,[32],8 µg/mL
same,MIC,[33],16 µg/mL
same,MIC50,[34],8 µg/mL
same,MIC90,[34],64 µg/mL
same,MIC50,[35],0.25 µg/mL
same,MIC90,[35],32 µg/mL
same,MIC,[36],0.125 µg/mL
same,MIC50,[37],0.25 µg/mL
same,MIC90,[37],0.25 µg/mL
same,MIC50,[38],2 µg/mL
same,MIC90,[38],2 µg/mL
same,MIC50,[39],1 µg/mL
same,MIC90,[39],1 µg/mL
same,MIC50,[40],0.5 µg/mL
same,MIC90,[40],1 µg/mL
same,MIC50,[41],16 µg/mL
same,MIC90,[41],16 µg/mL
same,MIC50,[42],16 µg/mL
same,MIC90,[42],32 µg/mL
same,MIC,[43],16 µg/mL
same,MIC50,[44],1 µg/mL
same,MIC90,[44],2 µg/mL
same,MIC50,[45],1 µg/mL
same,MIC90,[45],2 µg/mL
same,MIC50,[46],1 µg/mL
same,MIC90,[46],2 µg/mL
same,MIC50,[47],1 µg/mL
same,MIC90,[47],1 µg/mL
same,MIC50,[48],1 µg/mL
same,MIC90,[48],1 µg/mL
same,MIC50,[49],0.03 µg/mL
same,MIC90,[49],0.06 µg/mL
